Laboratory results: ChEMBL document CHEMBL2046419, “Antibacterial anthraquinone derivatives from a sea anemone-derived fungus Nigrospora sp” (J Nat Prod, 2012)
Values after ≈ are worked out from the molar mass of the structure shown.

Key:
Bacillus subtilis = assay: Antibacterial activity against Bacillus subtilis ATCC 6633 after 24 hrs by serial dilution technique; format: functional; settings: ATCC 6633, 24 h
Bacillus cereus [1] = assay: Antibacterial activity against Bacillus cereus ACCC 11077 after 24 hrs by serial dilution technique; format: functional; settings: ACCC 11077, 24 h
Micrococcus luteus = assay: Antibacterial activity against Micrococcus luteus ATCC 49732 after 24 hrs by serial dilution technique; format: functional; settings: ATCC 49732, 24 h
Staphylococcus aureus = assay: Antibacterial activity against Staphylococcus aureus ATCC 27154 after 24 hrs by serial dilution technique; format: functional; settings: ATCC 27154, 24 h
Micrococcus = assay: Antibacterial activity against Micrococcus tetragenus ATCC 13623 after 24 hrs by serial dilution technique; format: functional; settings: ATCC 13623, 24 h
Escherichia coli = assay: Antibacterial activity against Escherichia coli ATCC 25922 after 24 hrs by serial dilution technique; format: functional; settings: ATCC 25922, 24 h
Vibrio anguillarum = assay: Antibacterial activity against Vibrio anguillarum ATCC 19019 after 24 hrs by serial dilution technique; format: functional; settings: ATCC 19019, 24 h
Vibrio parahaemolyticus = assay: Antibacterial activity against Vibrio parahaemolyticus ATCC 17802 after 24 hrs by serial dilution technique; format: functional; settings: ATCC 17802, 24 h
A549 = assay: Cytotoxicity against human A549 cells by MTT assay; format: functional, cell-based
Procedure, shortened: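 A549 human lung cancer cells, MTT read-out, mitomycin as positive control; IC50 reported in μM.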

Staphylococcus albus = assay: Antibacterial activity against Staphylococcus albus ATCC 8799 after 24 hrs by serial dilution technique; settings: ATCC 8799, 24 h
Bacillus cereus [2] = assay: Ratio of ciprofloxacin MIC to compound MIC for Bacillus cereus ACCC 11077; format: functional

SMILES | MIC (Bacillus subtilis) [µM] | MIC (Bacillus cereus [1]) [µM] | MIC (Micrococcus luteus) [µM] | MIC (Staphylococcus aureus) [µM] | MIC (Micrococcus) [µM] | MIC (Escherichia coli) [µM] | MIC (Vibrio anguillarum) [µM] | MIC (Vibrio parahaemolyticus) [µM] | IC50 (A549) [µM] | MIC (Staphylococcus albus) [µM] | Ratio (Bacillus cereus [2])
COc1cc(O)c2c(c1O)C(=O)c1cc(C)c(O)cc1C2=O | > 200 | > 200 | > 200 | > 200 | > 200 | > 200 | > 200 | > 200 | > 50 | > 200 | 
COc1cc(O)c2c(c1O)[C@H](O)[C@H]1C[C@](C)(O)[C@H](O)[C@@H](O)[C@@H]1C2=O [9ALPHA-HYDROXYHALOROSELLINIA A] | 12.5 (≈ 4.25 µg/mL) | 12.5 (≈ 4.25 µg/mL) | > 100 | 0.78 (≈ 0.265 µg/mL) | 3.12 (≈ 1.06 µg/mL) | 1.56 (≈ 0.531 µg/mL) | 3.12 (≈ 1.06 µg/mL) | 3.12 (≈ 1.06 µg/mL) | 41.5 | > 100 | 
COC1=CC(=O)c2c(O)c3c(c(O)c2C1=O)C[C@](C)(O)[C@H](O)[C@H]3O [BOSTRYCIN] | 3.12 (≈ 1.05 µg/mL) | 3.12 (≈ 1.05 µg/mL) | 100 (≈ 33.6 µg/mL) | 1.56 (≈ 0.525 µg/mL) | 3.12 (≈ 1.05 µg/mL) | 1.56 (≈ 0.525 µg/mL) | 0.39 (≈ 0.131 µg/mL) | 3.12 (≈ 1.05 µg/mL) |  | 3.12 (≈ 1.05 µg/mL) | 
COc1cc(O)c2c(c1O)[C@H](O)[C@H]1C[C@](C)(O)[C@H](O)C[C@@H]1C2=O | 12.5 (≈ 4.05 µg/mL) | 12.5 (≈ 4.05 µg/mL) | 25 (≈ 8.11 µg/mL) | 25 (≈ 8.11 µg/mL) | 1.56 (≈ 0.506 µg/mL) | 6.25 (≈ 2.03 µg/mL) | 1.56 (≈ 0.506 µg/mL) | 12.5 (≈ 4.05 µg/mL) | > 50 | > 100 | 
COC1=CC(=O)c2c(O)c3c(c(O)c2C1=O)C[C@](C)(O)[C@H](OC(C)=O)[C@H]3O | > 200 | 3.12 (≈ 1.18 µg/mL) | > 200 | > 200 | 3.12 (≈ 1.18 µg/mL) | > 200 | > 200 | > 200 | 2.72 | > 200 | 
CO[C@@]12[C@H](COC(N)=O)C3=C(C(=O)C(C)=C(N)C3=O)N1C[C@@H]1N[C@@H]12 [MITOMYCIN] |  |  |  |  |  |  |  |  | 3 |  | 
COc1cc(O)c2c(c1O)C(=O)C1=C(C[C@@H](O)[C@@](C)(O)C1)C2=O | 3.12 (≈ 0.999 µg/mL) | 3.12 (≈ 0.999 µg/mL) | 200 (≈ 64.1 µg/mL) | 3.12 (≈ 0.999 µg/mL) | 3.12 (≈ 0.999 µg/mL) | 1.56 (≈ 0.5 µg/mL) | 3.12 (≈ 0.999 µg/mL) | 3.12 (≈ 0.999 µg/mL) |  | 3.12 (≈ 0.999 µg/mL) | 
COc1cc(O)c2c(c1OC(C)=O)C(=O)c1cc(C)c(OC(C)=O)cc1C2=O | > 200 | > 200 | 200 (≈ 76.9 µg/mL) | > 200 | 200 (≈ 76.9 µg/mL) | > 200 | > 200 | > 200 |  | > 200 | 
O=C(O)c1cn(C2CC2)c2cc(N3CCNCC3)c(F)cc2c1=O [CIPROFLOXACIN] | 0.312 (≈ 0.103 µg/mL) | 1.25 (≈ 0.414 µg/mL) | 2.5 (≈ 0.828 µg/mL) | 0.156 (≈ 0.0517 µg/mL) | 0.039 (≈ 0.0129 µg/mL) | 0.156 (≈ 0.0517 µg/mL) | 0.078 (≈ 0.0258 µg/mL) | 0.078 (≈ 0.0258 µg/mL) |  | 0.312 (≈ 0.103 µg/mL) | 
COc1cc(OC(C)=O)c2c(c1OC(C)=O)C(=O)c1cc(C)c(O)cc1C2=O | 5 (≈ 1.92 µg/mL) | 37.5 (≈ 14.4 µg/mL) | > 150 | > 150 | 9.4 (≈ 3.61 µg/mL) | > 150 | 4.7 (≈ 1.81 µg/mL) | 75 (≈ 28.8 µg/mL) |  | > 150 | 
COc1cc(O)c2c(c1O)[C@H](OC)[C@H]1C[C@](C)(O)[C@H](O)C[C@H]1C2=O | > 100 | 50 (≈ 16.9 µg/mL) | > 100 | 1.56 (≈ 0.528 µg/mL) | 0.78 (≈ 0.264 µg/mL) | 0.78 (≈ 0.264 µg/mL) | 25 (≈ 8.46 µg/mL) | 25 (≈ 8.46 µg/mL) | > 50 | > 100 | 
COc1cc(O)c2c(c1OC(C)=O)C(=O)c1cc(C)ccc1C2=O | > 200 | > 200 | > 200 | > 200 | > 200 | > 200 | > 200 | > 200 |  | > 200 | 
COC1=CC(=O)c2cc3c(c(O)c2C1=O)C[C@](C)(O)[C@H](O)[C@H]3O | 0.625 (≈ 0.2 µg/mL) | 10 (≈ 3.2 µg/mL) | 20 (≈ 6.41 µg/mL) | 2.5 (≈ 0.801 µg/mL) | 1.25 (≈ 0.4 µg/mL) | 2.5 (≈ 0.801 µg/mL) | 2.5 (≈ 0.801 µg/mL) | 1.25 (≈ 0.4 µg/mL) | 4.56 | 5 (≈ 1.6 µg/mL) | 
COc1cc(O)c2c(c1O)C(=O)c1cc(C)c(OC(C)=O)cc1C2=O | 12.5 (≈ 4.28 µg/mL) | 50 (≈ 17.1 µg/mL) | > 200 | > 200 | > 200 | > 200 | > 200 | > 200 |  | > 200 | 
COc1cc(O)c2c(c1OC(C)=O)C(=O)c1cc(C)c(O)cc1C2=O | > 200 | > 200 | > 200 | 100 (≈ 34.2 µg/mL) | > 200 | > 200 | > 200 | > 200 |  | 100 (≈ 34.2 µg/mL) | 
COC1=CC(=O)c2c(O)c3c(c(O)c2C1=O)C[C@](C)(O)[C@H](OC(C)=O)C3 | 0.78 (≈ 0.283 µg/mL) | 0.0488 (≈ 0.0177 µg/mL) | 100 (≈ 36.2 µg/mL) | > 200 | 0.195 (≈ 0.0707 µg/mL) | > 200 | 0.0975 (≈ 0.0353 µg/mL) | 0.78 (≈ 0.283 µg/mL) | 5.25 | 200 (≈ 72.5 µg/mL) | 25
COc1cc(O)c2c(c1O)C(=O)c1cc(C)ccc1C2=O [AUSTROCORTIRUBIN] | > 200 | > 200 | > 200 | > 200 | > 200 | > 200 | > 200 | > 200 | > 50 | > 200 | 
COc1cc(OC(C)=O)c2c(c1O)C(=O)c1cc(C)c(OC(C)=O)cc1C2=O | 50 (≈ 19.2 µg/mL) | > 200 | > 200 | > 200 | > 200 | > 200 | > 200 | > 200 |  | 50 (≈ 19.2 µg/mL) | 
COc1cc(OC(C)=O)c2c(c1O)C(=O)c1cc(C)c(O)cc1C2=O | > 200 | > 200 | > 200 | > 200 | > 200 | > 200 | > 200 | > 200 |  | > 200 | 
COc1cc(OC(C)=O)c2c(c1OC(C)=O)C(=O)c1cc(C)c(OC(C)=O)cc1C2=O | 35 (≈ 14.9 µg/mL) | 140 (≈ 59.7 µg/mL) | 140 (≈ 59.7 µg/mL) | > 140 | > 140 | > 140 | 140 (≈ 59.7 µg/mL) | > 140 | > 50 | 70 (≈ 29.8 µg/mL) | 
COC1=CC(=O)c2c(cc3c(c2O)C[C@@H](O)[C@@](C)(O)C3)C1=O [NIGROSPORIN B] | 0.312 (≈ 0.0949 µg/mL) | 0.312 (≈ 0.0949 µg/mL) | 10 (≈ 3.04 µg/mL) | 1.25 (≈ 0.38 µg/mL) | 0.625 (≈ 0.19 µg/mL) | 1.25 (≈ 0.38 µg/mL) | 1.25 (≈ 0.38 µg/mL) | 0.625 (≈ 0.19 µg/mL) | 3.32 | 2.5 (≈ 0.761 µg/mL) | 
